Results of several laboratories.
Each line is one published result; the experiments were not run side by side.
ache: Acetylcholinesterase (ache, Electrophorus electricus, UniProt O42275)
Sialidase-4: Sialidase-4 (Homo sapiens, UniProt Q8WWR8)
ALOX15: Polyunsaturated fatty acid lipoxygenase ALOX15 (ALOX15, Homo sapiens, UniProt P16050)

SMILES | target | test | IC50 [µM]
Fc1ccc(-c2nnc(-c3ccc(OCc4cn(Cc5ccc(Cl)cc5)nn4)cc3)o2)cc1 | ache | enzyme activity, inhibitor, Ellman | > 100
O=C(N1CCC2(CC1)C[C@H](CN1CCCCS1(=O)=O)CCO2)C1(c2ccccc2)CCCC1 | ATP-dependent RNA helicase DDX3X (DDX3X, Homo sapiens, UniProt O00571) | ATPase activity, inhibitor | > 50
CCN(C)C(=O)Oc1ccc(CCC(=O)N2CCc3ccccc3C2)cc1OC | ache | enzyme activity, inhibitor, Ellman | 10.6
CC(C)(C)CN[C@H]1[C@H]([C@H](O)[C@H](O)CO)OC(C(=O)O)=C[C@@H]1O | Sialidase-4 | enzyme activity, inhibitor | 40
COc1ccc(/C=C/C(=O)N2CCCC(NC(=O)OC(C)(C)C)C2)cc1OC (centres unmarked) | ache | enzyme activity, inhibitor, Ellman | > 50
CCOC(=O)c1ccccc1-c1c2ccc(=O)cc-2oc2cc(OCCCNc3c(-c4ccc5ccccc5c4)nc4ccccn34)ccc12 | ALOX15 | enzyme activity, inhibitor, absorbance | > 100
CC(C)CCC(=O)N[C@H]1[C@H]([C@H](O)[C@H](O)CO)OC(C(=O)O)=C[C@@H]1O | Sialidase-4 | enzyme activity, inhibitor | 270
Fc1ccc(Cn2cc(COc3ccc(-c4nnc(-c5ccccc5)o4)cc3)nn2)cc1 | ache | enzyme activity, inhibitor, Ellman | > 100
CCOC(=O)c1ccccc1-c1c2ccc(=O)cc-2oc2cc(OCCCNC(=O)C(OC(=O)c3ccccc3)C3CC3)ccc12 (centres unmarked) | ALOX15 | enzyme activity, inhibitor, absorbance | 43.7
CCN(C)C(=O)Oc1ccc(CCC(=O)N(CC)Cc2ccccc2)cc1OC | ache | enzyme activity, inhibitor, Ellman | 13.8
CN(C(=O)CC(C)(C)C)[C@H]1[C@H]([C@H](O)[C@H](O)CO)OC(C(=O)O)=C[C@@H]1O | Sialidase-4 | enzyme activity, inhibitor | > 500
COc1ccc(-c2nnc(-c3ccc(OCc4cn(Cc5ccc(Br)cc5)nn4)cc3)o2)cc1 | ache | enzyme activity, inhibitor, Ellman | > 100
CCN[C@H]1[C@H]([C@H](O)[C@H](O)CO)OC(C(=O)O)=C[C@@H]1O | Sialidase-4 | enzyme activity, inhibitor | > 500
CCOC(=O)c1ccccc1-c1c2ccc(=O)cc-2oc2cc(OCCCNc3c(-c4ccc(Cl)cc4)nc4ccccn34)ccc12 | ALOX15 | enzyme activity, inhibitor, absorbance | 78.7
CCCC[C@H]1C(=O)N(C)[C@@H](CCCC)C(=O)N[C@@H](CCCCNC(=O)CN2CCN(CC(=O)O)CCN(CC(=O)O)CC2)C(=O)N[C@H](C(=O)NCC(N)=O)CSCC(=O)N[C@@H](Cc2ccc(O)cc2)C(=O)N(C)[C@@H](C)C(=O)N[C@@H](CC(N)=O)C(=O)N2CCC[C@H]2C(=O)N[C@@H](Cc2c[nH]cn2)C(=O)N[C@@H](CCC(=O)O)C(=O)N2C[C@H](O)C[C@H]2C(=O)N[C@@H](Cc2c[nH]c3ccccc23)C(=O)N[C@@H](CO)C(=O)N[C@@H](Cc2cn(CC(=O)O)c3ccccc23)C(=O)N1C | Programmed cell death 1 ligand 1 (CD274, Homo sapiens, UniProt Q9NZQ7) | ligand displacement, radioligand | 0.00245
COc1cc(/C=C/C(=O)NC2CCN(Cc3ccccc3)CC2)ccc1OC(=O)N1CCCC1 | ache | enzyme activity, inhibitor, Ellman | 3.1
CCCCCCN[C@H]1[C@H]([C@H](O)[C@H](O)CO)OC(C(=O)O)=C[C@@H]1O | Sialidase-4 | enzyme activity, inhibitor | > 500
